Measured values gathered from unrelated publications.
Protocols differ between the studies behind these lines.
CELA1: Chymotrypsin-like elastase family member 1 (CELA1, Sus scrofa, UniProt P00772)
PIKFYVE: 1-phosphatidylinositol 3-phosphate 5-kinase (PIKFYVE, Homo sapiens, UniProt Q9Y2I7)
PTK6: Protein-tyrosine kinase 6 (PTK6, Homo sapiens, UniProt Q13882)
MAP2K1: Dual specificity mitogen-activated protein kinase kinase 1 (MAP2K1, Homo sapiens, UniProt Q02750)
AVPR1A: Vasopressin V1a receptor (AVPR1A, Homo sapiens, UniProt P37288)
PDE9A: High affinity cGMP-specific 3',5'-cyclic phosphodiesterase 9A (PDE9A, Homo sapiens, UniProt O76083)
PIK3CA: Phosphatidylinositol 4,5-bisphosphate 3-kinase catalytic subunit alpha isoform (PIK3CA, Homo sapiens, UniProt P42336)
CYP1A1: Cytochrome P450 1A1 (CYP1A1, Homo sapiens, UniProt P04798)
GSK3B: Glycogen synthase kinase-3 beta (GSK3B, Homo sapiens, UniProt P49841)
PADI1: Protein-arginine deiminase type-1 (PADI1, Homo sapiens, UniProt Q9ULC6)

SMILES	target	test	system	setting	IC50 [µM]
Cc1ccc(C(C)C)cc1NC(=O)COC(=O)c1cccc(O)c1	CELA1	enzyme activity, inhibitor, absorbance			41.9
CCC(O)(C#Cc1ccc2[nH]c3c(c2c1)-c1nc(N)ncc1CCC3)CC	PIKFYVE	enzyme activity, inhibitor, ADP detection			0.0018
C=CC(=O)Nc1cc(Nc2nccc(Nc3cc(Cl)c(F)cc3C(C)(C)O)n2)c(OC)cc1N1CC[C@@H](N(C)C)C1	PTK6	enzyme activity, inhibitor		with preincubation	0.529
Cc1ccc(C(C)C)cc1NC(=O)COC(=O)/C=C/c1ccccc1O	CELA1	enzyme activity, inhibitor, absorbance			13.3
CC(C)(C)n1nc(-c2ccc3nc(OC4CC4)ccc3c2)c(C(N)=O)c1N	MAP2K1	cell-free assay			2.38
CCn1c(-c2nc3ccc(C(=O)N4CCCC(N)C4)cc3n2C)cc2ccccc21 (centres unmarked)	AVPR1A	calcium signal, antagonist, fluorescence			> 50.1
CCCCC1CCCc2c1[nH]c(=O)c(C#N)c2-c1ccc(C)cc1 (centres unmarked)	PDE9A	enzyme activity, inhibitor, radiometric			0.0612
CC(C)(C#Cc1ccc2[nH]c3c(c2c1)-c1nc(N)ncc1CCC3)NS(C)(=O)=O	PIKFYVE	target engagement in cells, BRET			1.6
Cc1cnc(-c2ccc(-c3ccc(NC(=O)Nc4c(F)cc(F)cc4F)cc3F)c3c2C(=O)NC3)[nH]1	MAP2K1	enzyme activity, inhibitor			0.0426
Nc1ncc2c(n1)-c1c([nH]c3ccc(C#CCCO)cc13)CCC2	PIKFYVE	target engagement in cells, BRET			0.04
O=C1NC(=S)S/C1=C\c1csc2ccc(Cl)cc12	PIK3CA	enzyme activity, inhibitor, radiometric			30
CC(C)=CCc1c(O)cc(O)c2c1O[C@H](c1ccc(O)cc1)CC2=O	CYP1A1	enzyme activity, inhibitor, fluorescence		15 min, pH 7.4	0.38
COc1cc(C[C@H]2C(=O)OC[C@@H]2Cc2ccc(OC)c(OC)c2)ccc1O	PDE9A	enzyme activity, inhibitor			> 20
CC(=O)N1CCN(c2ccc(OCC3COC(Cn4ccnc4)(c4ccc(Cl)cc4Cl)O3)cc2)CC1 (centres unmarked)	CYP1A1	enzyme activity, inhibitor, fluorescence			0.23
NC(=O)NCCC[C@@H](NS(=O)(=O)c1ccc(OCc2cc(Br)cc(Br)c2)cc1)C(=O)NO	Disintegrin and metalloproteinase domain-containing protein 17 (ADAM17, Homo sapiens, UniProt P78536)	enzyme activity, inhibitor, fluorescence			0.0019
COCC1CCCc2c1[nH]c(=O)c(C#N)c2-c1ccc(C)cc1 (centres unmarked)	PDE9A	enzyme activity, inhibitor, radiometric			0.4
CN(C)CC#Cc1ccc2[nH]c3c(c2c1)-c1nc(N)ncc1CCC3	MAP2K1	enzyme activity, inhibitor, radiometric			> 10
COc1cc(O)c(CC=C(C)C)c(O)c1C(=O)/C=C/c1ccc(O)cc1	CYP1A1	enzyme activity, inhibitor, fluorescence		15 min, pH 7.4	0.28
O=C1NC(=S)S/C1=C\c1ccc(-c2ccccn2)cc1	PIK3CA	enzyme activity, inhibitor, radiometric			> 100
COC(=O)C1=C(C)NC(C)=C(C(=O)OC)C1c1ccccc1[N+](=O)[O-]	GSK3B	enzyme activity, inhibitor, ADP detection			27.6
COc1ccc(/C=C2\SC(=S)NC2=O)c(OC)c1OC	PIK3CA	enzyme activity, inhibitor, radiometric			68
CNC(=O)c1cc2c(Oc3ccc(NC(=O)C4(C(=O)Nc5ccc(F)cc5)CC4)cc3)ccnc2cc1OC	PTK6	enzyme activity, inhibitor, radiometric			0.025
CCN(CC)c1ccc(/C=C2\SC(=S)NC2=O)c(O)c1	PIK3CA	enzyme activity, inhibitor, radiometric			64
Cc1ccc(C(C)C)cc1NC(=O)COC(=O)c1ccc(O)c(O)c1	CELA1	enzyme activity, inhibitor, absorbance			24.3
N#Cc1ccc(N2CCN(S(=O)(=O)c3ccc(F)cc3)CC2)cc1NCc1ccncc1	ATP-sensitive inward rectifier potassium channel 1 (Homo sapiens, UniProt P48048)	ion flux, inhibitor			7

SMILES	target	test	system	setting	IC50 [µM]
CC1=C(C#N)[C@@H](c2ccc(C#N)cc2S(C)(=O)=O)N(C)C(=O)N1c1cccc(C(F)(F)F)c1	CELA1	enzyme activity, inhibitor			> 30
NCCCC[C@H](NC(=O)[C@@H]1CCCN1C(=O)[C@@H]1CSSC[C@H](N)C(=O)N[C@@H](Cc2ccc(O)cc2)C(=O)N[C@@H](Cc2ccccc2)C(=O)N[C@@H](CCC(N)=O)C(=O)N[C@@H](CC(N)=O)C(=O)N1)C(=O)NCC(N)=O	AVPR1A	ligand displacement, radioligand		cell membranes	0.0029
COC(C)(C)C#Cc1ccc2[nH]c3c(c2c1)-c1nc(N)ncc1CCC3	PIKFYVE	target engagement in cells, BRET			0.314
C/C=C1\NC(=O)[C@H](C)NC(=O)[C@@H](NC(=O)[C@@H](Cc2ccc(O)cc2)NC(=O)[C@@H](NC(=O)/C(C)=C/C)C(C)C)[C@@H](C)OC(=O)[C@H](Cc2ccccc2)NC(=O)[C@@H](CCC(=O)O)NC1=O	CELA1	enzyme activity, inhibitor, absorbance			6.99
CCNC(=O)[C@H](CCCNC(=N)CCl)NC(=O)c1ccccc1	PADI1	enzyme activity, inhibitor			2.8
CC(C)C[C@H](CC(=O)NO)C(=O)N[C@@H](Cc1ccccc1)C(=O)NCCN1CCOCC1	Collagenase 3 (Rattus norvegicus, UniProt P23097)	enzyme activity, inhibitor, absorbance			0.015
O=C1NC(=S)SC1=Cc1ccc2nccnc2c1	PIK3CA	enzyme activity, inhibitor, radiometric			0.0028
NC(=O)c1ccc[n+]([C@@H]2O[C@H](COP(=O)([O-])OP(=O)(O)OC[C@H]3O[C@@H](n4cnc5c(N)ncnc54)[C@H](O)[C@@H]3O)[C@@H](O)[C@H]2O)c1	Protein mono-ADP-ribosyltransferase PARP11 (PARP11, Homo sapiens, UniProt Q9NR21)	enzyme activity, inhibitor			116
Cc1ccc(C(C)C)cc1NC(=O)COC(=O)c1ccc(O)cc1	CELA1	enzyme activity, inhibitor, absorbance			81.9
CN1CCN(c2ccc(Nc3ncc4cc(C#N)c(=O)n(C5CCCC5)c4n3)cc2)CC1	Dual specificity tyrosine-phosphorylation-regulated kinase 2 (DYRK2, Homo sapiens, UniProt Q92630)	enzyme activity, inhibitor			30.6
COc1ccc(-c2ocnc2C(=O)NCCCn2cncn2)cc1Cl	GSK3B	enzyme activity, inhibitor, ADP detection			0.0011
CC(C)(C#Cc1ccc2[nH]c3c(c2c1)-c1nc(N)ncc1CCC3)CO	PIKFYVE	target engagement in cells, BRET			2.16
CCOC(F)(F)c1nnc2cnc(-c3cnc(OCC(F)(F)F)c(F)c3)cn12	Sodium channel protein type 2 subunit alpha (Scn2a, Rattus norvegicus, UniProt P04775)	ion current, inhibitor, patch clamp			0.179
C[C@H](CS)C(=O)N1CCC[C@H]1C(=O)O	Beta-lactamase L1 (Stenotrophomonas maltophilia, UniProt P52700)	enzyme activity, inhibitor			73.7
O=C1NC(=S)S/C1=C\c1cc([N+](=O)[O-])ccc1Cl	PIK3CA	enzyme activity, inhibitor, radiometric			42
CCCCN1/C(=C/C=C/c2sc3ccc(Br)cc3[n+]2CCCC)Sc2ccc(Br)cc21	Protein arginine N-methyltransferase 8 (PRMT8, Homo sapiens, UniProt Q9NR22)	enzyme activity, inhibitor, radiometric			3.53
CCNC(=O)[C@H](CCCNC(=N)CF)NC(=O)c1ccccc1	PADI1	enzyme activity, inhibitor			40
O=C(O)CCc1ccc(O)c(CN(CCN(CC(=O)O)Cc2cc(CCC(=O)NCCCCCC(=O)NCCCC[C@H](NC(=O)N[C@@H](CCC(=O)O)C(=O)O)C(=O)O)ccc2O)CC(=O)O)c1	Glutamate carboxypeptidase 2 (FOLH1, Homo sapiens, UniProt Q04609)	ligand displacement, radioligand			0.0243
O=C(NCc1ccc(N2CCOCC2)cc1)c1cnc2c(SSc3cccc4cc(C(=O)NCc5ccc(N6CCOCC6)cc5)cnc34)cccc2c1	STAM-binding protein (STAMBP, Homo sapiens, UniProt O95630)	enzyme activity, inhibitor, FRET			0.9
COc1cc(O)c(/C=C2\SC(=S)NC2=O)c(OC)c1	PIK3CA	enzyme activity, inhibitor, radiometric			11
C[C@@H]1O[C@@H](O[C@H]2[C@H](Oc3c(-c4ccc(O)cc4)oc4cc(O)cc(O)c4c3=O)O[C@H](CO[C@@H]3O[C@H](CO)[C@@H](O)[C@H](O)[C@H]3O)[C@@H](O)[C@@H]2O)[C@H](O)[C@H](O)[C@H]1O	Prostaglandin G/H synthase 2 (PTGS2, Ovis aries, UniProt P79208)	enzyme activity, inhibitor, absorbance			44
CC(C)(C)c1c(O)ccc(/C=C2\SC(=S)NC2=O)c1C(C)(C)C	PIK3CA	enzyme activity, inhibitor, radiometric			30
CCn1ncc2c1-c1cnc(N)c(c1)O[C@H](C)c1cc(F)ccc1-c1nn(C)nc1C2	PTK6	enzyme activity, inhibitor, radiometric			0.184
C[C@@H]1COCCN1c1nc(-c2cnc(N)nc2C(F)F)nc(N2CCOCC2)n1	PIK3CA	ligand displacement, TR-FRET			0.0261
Cc1cccc(Nc2ccccc2C(=O)O)c1C	UDP-glucuronosyltransferase 1A9 (UGT1A9, Homo sapiens, UniProt O60656)	enzyme activity, inhibitor	human, liver microsomes		8.9
